Measured values reported in ChEMBL document CHEMBL1944567, “Synthesis, biological evaluation, and molecular modeling of chalcone derivatives as potent inhibitors of Mycobacterium tuberculosis protein tyrosine phosphatases (PtpA and PtpB)” (J Med Chem, 2012).

Experiments:
[1] = target: T1, Low molecular weight protein-tyrosine phosphatase A (Mycobacterium tuberculosis) (UniProt P9WIA1); assay: Inhibition of Mycobacterium tuberculosis PTP-A using p-nitrophenyl phosphate as substrate at 25 uM measured for 10 mins by spectrofluorimetry
T1 sequence (whole entry): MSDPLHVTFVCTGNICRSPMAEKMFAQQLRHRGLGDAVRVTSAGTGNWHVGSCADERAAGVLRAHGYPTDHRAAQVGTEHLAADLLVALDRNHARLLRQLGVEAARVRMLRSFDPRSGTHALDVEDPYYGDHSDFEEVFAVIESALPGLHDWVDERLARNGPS
Outline: (§1)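 Single-point screen at 25 μM final compound, added from 1.0 × 10−3 M DMSO stock, with recombinant Mtb PtpA or PtpB (0.4 μg/μL final) in 20 mM imidazole pH 7.0 with 40 mM pNPP. Reaction started by adding enzyme. p-Nitrophenol release read at 410 nm every min for 10 min at 37 °C. Residual activity was taken from the absorbance difference between 6 and 2 min; two experiments, each in triplicate.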

[2] = target: T2, Phosphotyrosine-protein phosphatase PTPB (Mycobacterium tuberculosis) (UniProt P96830); assay: Inhibition of Mycobacterium tuberculosis PTP-B using p-nitrophenyl phosphate as substrate at 25 uM measured for 10 mins by spectrofluorimetry; outline: as §1
T2 sequence (whole entry): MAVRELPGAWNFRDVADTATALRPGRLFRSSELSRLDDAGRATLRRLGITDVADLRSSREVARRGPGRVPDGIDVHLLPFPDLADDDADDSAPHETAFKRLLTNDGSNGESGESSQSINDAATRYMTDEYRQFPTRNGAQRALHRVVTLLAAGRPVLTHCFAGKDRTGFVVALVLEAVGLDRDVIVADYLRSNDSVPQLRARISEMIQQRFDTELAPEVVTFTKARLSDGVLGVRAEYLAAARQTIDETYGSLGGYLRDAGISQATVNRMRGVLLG

[3] = Solubility of the compound; type: physicochemical
[4] = target: T3, Low molecular weight protein-tyrosine phosphatase A (Mycobacterium tuberculosis, UniProt P9WIA1); assay: Inhibition of Mycobacterium tuberculosis PTP-A using p-nitrophenyl phosphate as substrate measured for 10 mins by spectrofluorimetry
T3 sequence (P9WIA1 whole entry): T1 sequence (whole entry)
Outline: (§2)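 A410 read each minute over 10 min at 37 °C. Residual activity compared with wells without inhibitor; IC50 by linear regression of % inhibition against concentration. Triplicate, two independent experiments.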

[5] = target: T4, Phosphotyrosine-protein phosphatase PTPB (Mycobacterium tuberculosis, UniProt P96830); assay: Inhibition of Mycobacterium tuberculosis PTP-B using p-nitrophenyl phosphate as substrate measured for 10 mins by spectrofluorimetry; outline: as §2
T4 sequence (P96830 whole entry): T2 sequence (whole entry)

[6] = target: T3, Low molecular weight protein-tyrosine phosphatase A; assay: Inhibition of Mycobacterium tuberculosis PTP-A
[7] = target: T5, Tyrosine-protein phosphatase non-receptor type 1 (Homo sapiens, UniProt P18031); assay: Inhibition of human PTP1B expressed in Escherichia coli BL21 DE3 using p-nitrophenyl phosphate as substrate measured for 10 mins by spectrofluorimetry
T5 sequence (P18031 whole entry): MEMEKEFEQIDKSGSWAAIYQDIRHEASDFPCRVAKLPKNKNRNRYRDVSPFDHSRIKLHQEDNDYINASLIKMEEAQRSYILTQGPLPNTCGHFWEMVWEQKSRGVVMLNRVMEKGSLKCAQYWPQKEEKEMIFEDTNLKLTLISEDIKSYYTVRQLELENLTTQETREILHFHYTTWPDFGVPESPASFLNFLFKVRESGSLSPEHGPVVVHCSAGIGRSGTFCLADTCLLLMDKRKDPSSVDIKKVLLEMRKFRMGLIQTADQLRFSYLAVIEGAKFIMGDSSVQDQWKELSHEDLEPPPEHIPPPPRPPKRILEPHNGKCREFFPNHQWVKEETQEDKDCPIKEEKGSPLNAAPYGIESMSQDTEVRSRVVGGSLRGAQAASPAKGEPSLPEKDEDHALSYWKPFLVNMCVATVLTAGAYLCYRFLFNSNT

[8] = target: T4, Phosphotyrosine-protein phosphatase PTPB; assay: Competitive inhibition of Mycobacterium tuberculosis PTP-B using p-nitrophenyl phosphate as substrate measured for 10 mins by Lineweaver-Burk plot analysis
Outline: (§3)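 Kinetic mode determined with recombinant Mtb enzyme (PtpA or PtpB) using the screening conditions (20 mM imidazole pH 7.0, 37 °C, A410 read each minute for 10 min) but with pNPP varied over 0.5, 1.5, 3, 6, 8, 10, 15 and 25 mM. At least three inhibitor concentrations in the 5–60 μM range were used. Ki and mechanism were taken from Lineweaver–Burk double-reciprocal plots.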

[9] = target: T1, Low molecular weight protein-tyrosine phosphatase A (Mycobacterium tuberculosis); assay: Ratio of IC50 to Ki for Mycobacterium tuberculosis protein tyrosine phosphatase-A
[10] = Selectivity index, ratio of IC50 for human PTP1B to IC50 for Mycobacterium tuberculosis PTP-A
Outline: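 Selectivity index calculated as IC50 for human PTP1B divided by IC50 for Mtb PtpA. Both IC50 values came from pNPP hydrolysis assays read at 410 nm for 10 min at 37 °C.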

[11] = target: T3, Low molecular weight protein-tyrosine phosphatase A; assay: Competitive inhibition of Mycobacterium tuberculosis PTP-A using p-nitrophenyl phosphate as substrate measured for 10 mins by Lineweaver-Burk plot analysis; outline: as §3

Row | SMILES | inhibition [1] | inhibition [2] | solubility [3] | IC50 [4] | IC50 [5] | IC50 [6] | IC50 [7] | Ki [8] | Ratio [9] | Ratio IC50 [10] | Ki [11]
1 | COc1ccc(/C=C/C(=O)c2ccc3ccccc3c2)cc1 | 35% | 0% | soluble | 93 µM |  |  |  |  |  |  | 
2 | O=C(/C=C/c1ccc(Cl)cc1Cl)c1ccc2ccccc2c1 | 10% | 47% | soluble |  | 417 µM |  |  |  |  |  | 
3 | O=C(/C=C/c1ccc(Cl)cc1Cl)c1ccc2c(c1)OCO2 | 27% | 0% | soluble | 407 µM |  |  |  |  |  |  | 
4 | COc1cc(OC)c(/C=C/C(=O)c2ccc3ccccc3c2)c(OC)c1 | 49% | 0% | soluble | 1660 µM |  |  |  |  |  |  | 
5 | O=C(/C=C/c1ccc(Br)cc1)c1ccc2c(c1)OCO2 | 37% | 9% | soluble | 66 µM |  |  |  |  |  |  | 
6 | CCCCCC1=C/C(=C/c2[nH]c(-c3ccc[nH]3)cc2OC)N=C1C [PRODIGIOSIN] |  |  |  |  |  | 8.8 µM |  |  |  |  | 
7 | O=C(/C=C/c1ccc([N+](=O)[O-])cc1)c1ccc2ccccc2c1 | 18% | 39% | soluble |  | 62 µM |  |  |  |  |  | 
8 | O=C(/C=C/c1ccc(Cl)c(Cl)c1)c1ccc2c(c1)OCO2 | 35% | 0% | soluble | 151 µM |  |  |  |  |  |  | 
9 | O=C(O)c1ccc(/C=C/C(=O)c2ccc3ccccc3c2)cc1 | 9% | 70% | soluble | > 100 µM | 12 µM |  | 3090 µM | 8 µM |  |  | 
10 | O=C(/C=C/c1cccc2ccccc12)c1ccc2ccccc2c1 | 43% | 0% | soluble | 93 µM |  |  |  |  |  |  | 
11 | Cc1ccc(/C=C/C(=O)c2ccc3ccccc3c2)o1 | 30% | 0% | soluble | 1020 µM |  |  |  |  |  |  | 
12 | O=C(/C=C/c1ccc2c(c1)OCO2)c1ccc([N+](=O)[O-])cc1 | 33% | 34% | soluble | 62 µM | 51 µM |  | 23 µM | 13 µM |  |  | 
13 | Cc1ccc(C(=O)/C=C/c2ccc3ccccc3c2)cc1 | 10% | 34% | soluble |  | 135 µM |  |  |  |  |  | 
14 | O=C(/C=C/c1ccc([N+](=O)[O-])cc1)c1ccc2c(c1)OCO2 | 35% | 10% | soluble | 74 µM |  |  |  |  |  |  | 
15 | COc1ccc(C(=O)/C=C/c2ccc3c(c2)OCO3)c(OC)c1 | 42% | 0% | soluble | 101 µM |  |  |  |  |  |  | 
16 | COc1ccc(C(=O)/C=C/c2ccc(OCc3ccccc3)c(OC)c2)c(OC)c1 | 40% | 0% | soluble | 15 µM | > 100 µM |  | 263 µM |  | 1.3 | 18 | 12 µM
17 | O=C(/C=C/c1ccc2ccccc2c1)c1ccc2ccccc2c1 | 39% | 25% | soluble | 93 µM |  |  |  |  |  |  | 
18 | O=C(/C=C/c1ccc2ccccc2c1)c1ccc(Br)cc1 | 11% | 42% | soluble | > 50 µM | 25 µM |  | 29 µM | 10 µM |  |  | 
19 | O=C(/C=C/c1ccc(Cl)cc1)c1ccc2c(c1)OCO2 | 38% | 0% | soluble | 117 µM |  |  |  |  |  |  | 
20 | O=C(/C=C/c1ccc2ccccc2c1)c1ccc(Cl)s1 | 31% | 49% | soluble | 32 µM | 57 µM |  | 100 µM |  | 1.4 | 3.1 | 23 µM

Row | SMILES | inhibition [1] | inhibition [2] | solubility [3] | IC50 [4] | IC50 [5] | IC50 [6] | IC50 [7] | Ki [8] | Ratio [9] | Ratio IC50 [10] | Ki [11]
21 | O=C(/C=C/c1ccc2ccccc2c1)c1ccc(-n2ccnc2)cc1 | 40% | 0% | soluble | 100 µM |  |  |  |  |  |  | 
22 | O=C(/C=C/c1ccc2c(c1)OCO2)c1cccc([N+](=O)[O-])c1 | 26% | 6% | soluble | 45 µM | > 100 µM |  | 107 µM |  | 1.5 | 2.4 | 29 µM
23 | COc1ccc2nc(Cl)c(/C=C/C(=O)c3ccc4c(c3)OCO4)cc2c1 | 29% | 0% | soluble | 93 µM |  |  |  |  |  |  | 
24 | O=C(/C=C/c1ccc(C(F)(F)F)cc1)c1ccc2ccccc2c1 | 43% | 37% | soluble | 331 µM | 339 µM |  |  |  |  |  | 
25 | COc1cc(/C=C/C(=O)c2ccc(-n3ccnc3)cc2)ccc1OCc1ccccc1 | 38% | 0% | soluble | 102 µM |  |  |  |  |  |  | 
26 | O=C(/C=C/c1ccccc1[N+](=O)[O-])c1ccc2ccccc2c1 | 10% | 32% | soluble |  | 54 µM |  |  |  |  |  | 
27 | COc1cccc(OC)c1/C=C/C(=O)c1ccc2ccccc2c1 | 40% | 24% | soluble | 214 µM |  |  |  |  |  |  | 
28 | O=C(/C=C/c1ccccc1[N+](=O)[O-])c1ccc2c(c1)OCO2 | 0% | 43% | soluble |  | 81 µM |  |  |  |  |  | 
29 | COc1ccc(/C=C/C(=O)c2ccc3c(c2)OCO3)c(OC)c1OC | 26% | 9% | soluble | 83 µM |  |  |  |  |  |  | 
30 | Cc1ccc(/C=C/C(=O)c2ccc3c(c2)OCO3)o1 | 40% | 8% | soluble | 169 µM |  |  |  |  |  |  | 
31 | O=C(/C=C/c1c(Cl)cccc1Cl)c1ccc2c(c1)OCO2 | 13% | 0% | soluble |  |  |  |  |  |  |  | 
32 | COc1cc(OC)cc(C(=O)/C=C/c2ccc3ccccc3c2)c1 | 0% | 10% | soluble |  |  |  |  |  |  |  | 
33 | O=C(/C=C/c1ccc2ccccc2c1)c1cc(Cl)ccc1Cl | 0% | 20% | soluble |  |  |  |  |  |  |  | 
34 | COc1cc(/C=C/C(=O)c2ccc(Br)cc2)ccc1OCc1ccccc1 | 63% | 0% | soluble | 302 µM |  |  |  |  |  |  | 
35 | O=C(/C=C/c1ccc(-c2cc(C(F)(F)F)ccc2Cl)o1)c1ccc2c(c1)OCO2 | 36% | 16% | soluble | 174 µM |  |  |  |  |  |  | 
36 | O=C(/C=C/c1cccc(C(F)(F)F)c1)c1ccc2c(c1)OCO2 | 41% | 0% | soluble | 155 µM |  |  |  |  |  |  | 
37 | COc1cc(/C=C/C(=O)c2ccc(Cl)s2)ccc1OCc1ccccc1 | 5% | 19% | soluble |  |  |  |  |  |  |  | 
38 | O=C(/C=C/c1ccc2ccccc2c1)c1ccc[nH]1 | 16% | 37% | soluble |  | 81 µM |  |  |  |  |  | 
39 | COc1cc(OC)c(C(=O)/C=C/c2ccc3c(c2)OCO3)c(OC)c1 | 0% | 15% | soluble |  |  |  |  |  |  |  | 
